From ChEMBL document CHEMBL1782036, “Atovaquone derivatives as potent cytotoxic and apoptosis inducing agents” (Bioorg Med Chem Lett, 2009)

How the values were obtained:
DU-145 [1] = test: Growth inhibition of human DU145 cells after 72 hrs by MTT assay; format: functional, cell-based; details: DU-145, 72 h
Outline: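 Du145 human prostate carcinoma cells were screened by MTT cell-growth inhibition assay. IC50 values are means of three experiments.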

IMR-90 = test: Antiproliferative activity against human IMR90 cells after 72 hrs by MTT assay; format: cell-based; details: IMR-90, 72 h
A549 = test: Antiproliferative activity against human A549 cells after 72 hrs by MTT assay; format: functional, cell-based; details: A549, 72 h
HeLa = test: Antiproliferative activity against human HeLa cells after 72 hrs by MTT assay; format: functional, cell-based
HepG2 = test: Antiproliferative activity against human HepG2 cells after 72 hrs by MTT assay; format: functional, cell-based; details: HepG2, 72 h
HT-1080 = test: Antiproliferative activity against human HT1080 cells after 72 hrs by MTT assay; format: functional, cell-based; details: HT-1080, 72 h
HT-29 = test: Antiproliferative activity against human HT-29 cells after 72 hrs by MTT assay; format: functional, cell-based; details: HT-29, 72 h
KB = test: Antiproliferative activity against human KB cells after 72 hrs by MTT assay; format: functional, cell-based
[2] = Antiproliferative activity against human L78 cells after 72 hrs by MTT assay; format: functional, cell-based; details: L78, 72 h
MCF7 = test: Antiproliferative activity against human MCF7 cells after 72 hrs by MTT assay; format: functional, cell-based; details: MCF7, 72 h
MOLT-4 = test: Antiproliferative activity against human MOLT4 cells after 72 hrs by MTT assay; format: functional, cell-based; details: MOLT-4, 72 h
OS-RC-2 = test: Antiproliferative activity against human OS-RC2 cells after 72 hrs by MTT assay; format: functional, cell-based; details: OS-RC-2, 72 h
SGC-7901 = test: Antiproliferative activity against human SGC7901 cells after 72 hrs by MTT assay; format: functional, cell-based; details: SGC-7901, 72 h
U-251 = test: Antiproliferative activity against human U251 cells after 72 hrs by MTT assay; format: functional, cell-based; details: U-251, 72 h
DU-145 [3] = test: Induction of apoptosis in human DU145 cells at 5 uM assessed as live cell level after 72 hrs by AnnexinV conjugated 7- AAD staining by flow cytometry; format: functional
Outline: (§1)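 Du145 cells were treated for 72 h and stained with Annexin V conjugate plus 7-AAD. Flow cytometry read PS externalization and membrane integrity, scoring cells as live (double negative), early apoptotic, or late apoptotic/necrotic (double positive). Untreated cells served as the control.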

DU-145 [4] = test: Induction of apoptosis in human DU145 cells at 5 uM assessed as early apoptosis level after 72 hrs by AnnexinV conjugated 7- AAD staining by flow cytometry; format: functional; outline: as §1
DU-145 [5] = test: Induction of apoptosis in human DU145 cells at 5 uM assessed as late apoptosis/ necrotic cells level after 72 hrs by AnnexinV conjugated 7- AAD staining by flow cytometry; format: functional; outline: as §1
DU-145 [6] = test: Induction of apoptosis in human DU145 cells at 5 uM assessed as dead cell level after 72 hrs by AnnexinV conjugated 7- AAD staining by flow cytometry; format: functional
Outline: (§2)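 Du145 human prostate carcinoma cells exposed to compound for 72 h, then stained with Annexin V and 7-AAD and analysed by flow cytometry. Annexin V detects phosphatidylserine externalised to the outer membrane leaflet, and 7-AAD enters only membrane-compromised cells. Dead cells were those positive for both stains. Untreated cells served as control.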

DU-145 [7] = test: Induction of apoptosis in human DU145 cells at 10 uM assessed as live cell level after 72 hrs by AnnexinV conjugated 7- AAD staining by flow cytometry; format: functional; outline: as §1
DU-145 [8] = test: Induction of apoptosis in human DU145 cells at 10 uM assessed as early apoptosis level after 72 hrs by AnnexinV conjugated 7- AAD staining by flow cytometry; format: functional; outline: as §1
DU-145 [9] = test: Induction of apoptosis in human DU145 cells at 10 uM assessed as late apoptosis/ necrotic cells level after 72 hrs by AnnexinV conjugated 7- AAD staining by flow cytometry; format: functional; outline: as §1
DU-145 [10] = test: Induction of apoptosis in human DU145 cells at 10 uM assessed as dead cell level after 72 hrs by AnnexinV conjugated 7- AAD staining by flow cytometry; format: functional; outline: as §2

| SMILES | IC50 (DU-145 [1]) | IC50 (IMR-90) | IC50 (A549) | IC50 (HeLa) | IC50 (HepG2) | IC50 (HT-1080) | IC50 (HT-29) | IC50 (KB) | IC50 [2] | IC50 (MCF7) | IC50 (MOLT-4) | IC50 (OS-RC-2) | IC50 (SGC-7901) | IC50 (U-251) | other results |
| --- | --- | --- | --- | --- | --- | --- | --- | --- | --- | --- | --- | --- | --- | --- | --- |
| O=C1C=C(N2CCN(c3ccccc3)CC2)C(=O)c2c(O)ccc(O)c21 | 1.3 µM | > 50 µM | 1.7 µM | 2.1 µM | 5.4 µM | 2.8 µM | 2.6 µM | 1.4 µM | 1.9 µM | 3 µM | > 50 µM | 1.5 µM | 2.5 µM | 6.1 µM | Activity (DU-145 [3]): 7.48%; Activity (DU-145 [4]): 19.8%; Activity (DU-145 [5]): 71.34%; Activity (DU-145 [6]): 1.39%; Activity (DU-145 [7]): 0.95%; Activity (DU-145 [8]): 13.77%; Activity (DU-145 [9]): 84.76%; Activity (DU-145 [10]): 0.53% |
| COc1ccc(N2CCN(C3=CC(=O)c4ccccc4C3=O)CC2)cc1OC | 17.8 µM | – | – | – | – | – | – | – | – | – | – | – | – | – | – |
| O=C1C=C(N2CCC(c3ccccc3)CC2)C(=O)c2c(O)cccc21 | 3 µM | > 50 µM | > 50 µM | 8.6 µM | 9.7 µM | 11.1 µM | 5.4 µM | 2.2 µM | 13.4 µM | 8.8 µM | 2.7 µM | 0.7 µM | 11.1 µM | 10.8 µM | Activity (DU-145 [3]): 53.01%; Activity (DU-145 [4]): 3.87%; Activity (DU-145 [5]): 37.56%; Activity (DU-145 [6]): 5.57%; Activity (DU-145 [7]): 50.85%; Activity (DU-145 [8]): 3.17%; Activity (DU-145 [9]): 38.3%; Activity (DU-145 [10]): 7.68% |
| O=C1C=C(N2CCN(c3ccc(Cl)cc3)CC2)C(=O)c2ccccc21 | 29.5 µM | – | – | – | – | – | – | – | – | – | – | – | – | – | – |
| O=C1C(N2CCN(c3ccc(F)cc3)CC2)=CC(=O)c2c(O)cccc21 | 22.4 µM | – | – | – | – | – | – | – | – | – | – | – | – | – | – |
| COc1ccccc1N1CCN(C2=CC(=O)c3cccc(O)c3C2=O)CC1 | 1.8 µM | > 50 µM | 3.6 µM | 6.5 µM | 3.9 µM | 5.1 µM | 2.8 µM | 2.8 µM | 4.6 µM | 5.6 µM | 25.8 µM | 1.9 µM | 6.8 µM | 4.4 µM | Activity (DU-145 [3]): 46.26%; Activity (DU-145 [4]): 5.88%; Activity (DU-145 [5]): 42.79%; Activity (DU-145 [6]): 5.08%; Activity (DU-145 [7]): 23.55%; Activity (DU-145 [8]): 10.13%; Activity (DU-145 [9]): 62.93%; Activity (DU-145 [10]): 3.4% |
| COc1ccc(N2CCN(C3=CC(=O)c4ccccc4C3=O)CC2)cc1 | 46.1 µM | – | – | – | – | – | – | – | – | – | – | – | – | – | – |
| Cc1ccccc1C1CCN(C2=CC(=O)c3cccc(O)c3C2=O)CC1 | 2.5 µM | > 50 µM | 5.2 µM | 9.7 µM | 16.6 µM | > 50 µM | 6.7 µM | 4.4 µM | 4.4 µM | 8.9 µM | > 50 µM | 3.2 µM | 3.9 µM | 30.4 µM | Activity (DU-145 [3]): 51.4%; Activity (DU-145 [4]): 10.31%; Activity (DU-145 [5]): 34.39%; Activity (DU-145 [6]): 3.9%; Activity (DU-145 [7]): 0.96%; Activity (DU-145 [8]): 14.31%; Activity (DU-145 [9]): 84.32%; Activity (DU-145 [10]): 0.42% |
| O=C1C=C(N2CCN(c3ccc(Br)cc3)CC2)C(=O)c2ccccc21 | > 50 µM | – | – | – | – | – | – | – | – | – | – | – | – | – | – |
| O=C1C=C(N2CCN(c3ccc(F)c(Cl)c3)CC2)C(=O)c2ccccc21 | 32.2 µM | – | – | – | – | – | – | – | – | – | – | – | – | – | – |

The remaining compounds from weak to strong by IC50 (DU-145 [1]), led by results:

| IC50 (DU-145 [1]) | SMILES | IC50 (IMR-90) | IC50 (A549) | IC50 (HeLa) | IC50 (HepG2) | IC50 (HT-1080) | IC50 (HT-29) | IC50 (KB) | IC50 [2] | IC50 (MCF7) | IC50 (MOLT-4) | IC50 (OS-RC-2) | IC50 (SGC-7901) | IC50 (U-251) | other results |
| --- | --- | --- | --- | --- | --- | --- | --- | --- | --- | --- | --- | --- | --- | --- | --- |
| 15.2 µM | O=C1C(N2CCN(c3ccccc3)CC2)=CC(=O)c2c(O)cccc21 | – | – | – | – | – | – | – | – | – | – | – | – | – | – |
| 9.9 µM | O=C1C=C(N2CCN(c3ccccc3)CC2)C(=O)c2ccccc21 | – | – | – | – | – | – | – | – | – | – | – | – | – | – |
| 8.2 µM | Cc1ccc(N2CCN(C3=CC(=O)c4ccccc4C3=O)CC2)cc1 | – | – | – | – | – | – | – | – | – | – | – | – | – | – |
| 7.4 µM | Cc1cccc(N2CCN(C3=CC(=O)c4ccccc4C3=O)CC2)c1 | – | – | – | – | – | – | – | – | – | – | – | – | – | – |
| 7.3 µM | O=C1C=C(N2CCC(c3ccc(Cl)cc3)CC2)C(=O)c2ccccc21 | – | – | – | – | – | – | – | – | – | – | – | – | – | – |
| 2.3 µM | O=C1C=C(N2CCN(c3ccccc3Cl)CC2)C(=O)c2c(O)cccc21 | 16.9 µM | 4.5 µM | 7.2 µM | 7.7 µM | 5.8 µM | 1.4 µM | 4.4 µM | 5.2 µM | 23.8 µM | 27.6 µM | 2.5 µM | 8.2 µM | 8 µM | – |
